For 10 compounds, Kd, IC50 and inhibition results are on record in ChEMBL document CHEMBL1138831, “Computer-assisted design of selective imidazole inhibitors for cytochrome p450 enzymes” (J Med Chem, 2004).

Assay [1] concerns the target T1, Camphor 5-monooxygenase (Pseudomonas putida, UniProt P00183, L244A). As to the kind of experiment: Binding constant for L244A mutant cytochrome P450cam expressed in Escherichia coli. The following applies: read-out: Ks. The method in brief: (§1)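 Camphor stripped from the enzyme by two elutions with 100 mM sodium phosphate over a size-exclusion column, leaving low-spin water-bound heme. 0.5 μM protein in 100 mM potassium phosphate at 37 °C, measured by difference UV spectroscopy. The 416 nm trough to 424 nm peak absorbance difference was fitted by nonlinear regression to ΔA = ΔAmax[I]/(Ks+[I]).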

The target of assay [2] is T2, Camphor 5-monooxygenase (Pseudomonas putida, UniProt P00183).
T2 sequence (P00183 whole entry): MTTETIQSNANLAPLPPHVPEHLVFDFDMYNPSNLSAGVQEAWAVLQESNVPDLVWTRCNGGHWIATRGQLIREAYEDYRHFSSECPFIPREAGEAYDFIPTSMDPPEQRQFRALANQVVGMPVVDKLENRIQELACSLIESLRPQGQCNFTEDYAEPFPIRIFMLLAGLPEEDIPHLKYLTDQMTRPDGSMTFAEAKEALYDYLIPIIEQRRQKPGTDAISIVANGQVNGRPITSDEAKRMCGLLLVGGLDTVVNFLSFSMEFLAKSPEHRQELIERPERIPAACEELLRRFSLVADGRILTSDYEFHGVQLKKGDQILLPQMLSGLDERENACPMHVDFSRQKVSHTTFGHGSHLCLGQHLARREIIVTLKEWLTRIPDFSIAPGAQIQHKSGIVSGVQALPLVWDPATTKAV
As to the kind of experiment: Binding constant for wild type cytochrome P450cam expressed in Escherichia coli. The following applies: read-out: Ks. A digest of the protocol: as §1

The target of assay [3] is T2, Camphor 5-monooxygenase. Briefly: Inhibition of wild type cytochrome P450cam expressed in Escherichia coli.
The target in assay [4] is T2, Camphor 5-monooxygenase. Briefly: Inhibition of wild type cytochrome P450cam expressed in Escherichia coli at 1 mM. A digest of the protocol: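 Camphor-depleted enzyme in 100 mM potassium phosphate, with inhibitor at 1 mM added in DMSO (≤3% of volume). Incubated 15 min at 20 °C, then quenched with CH2Cl2 containing 2 mM β-thujone internal standard. Turnover was taken from the GC product/starting-material ratio and expressed as percent inhibition.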

The target of assay [5] is T1, Camphor 5-monooxygenase. Briefly: Inhibition of L244A mutant cytochrome P450cam expressed in Escherichia coli. A digest of the protocol:
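Camphor-depleted enzyme at 20 nM in 100 mM potassium phosphate, with inhibitor at varying amounts added in DMSO (≤3% of volume). Incubated 15 min at 20 °C, then quenched with CH2Cl2 containing 2 mM β-thujone internal standard. Product/starting-material ratio was measured by GC to give turnover, and IC50 was fitted with a Langmuir isotherm.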

In the case of `CC(=O)N1CCN(c2ccc(OC[C@@H]3CO[C@@](Cn4ccnc4)(c4ccc(Cl)cc4Cl)O3)cc2)CC1` [KETOCONAZOLE], the Kd on Camphor 5-monooxygenase [1] is 0.6 µM; on Camphor 5-monooxygenase [2] it was 0.5 µM. Turning to `c1ccc(Cn2ccnc2)cc1` [BENZYLIMIDAZOLE], the IC50 against Camphor 5-monooxygenase [3] came to 16 µM.

In turn, `CC(C)(C)Cc1cncn1C1CC1` displayed an inhibition at 1000 µM against Camphor 5-monooxygenase [4] of 80%. On Camphor 5-monooxygenase [5], this compound displayed an IC50 of 129 µM. `CCCc1cncn1CC1CC1` came in with an inhibition at 1000 µM against Camphor 5-monooxygenase [4] of 60%. The same compound displayed an IC50 against Camphor 5-monooxygenase [5] of 36 µM. Turning to `c1cn(CC2CCCCC2)cn1`, the IC50 against Camphor 5-monooxygenase [3] turned out to be 1.5 µM. As to `CC(C)Cc1cncn1CC1CC1`, the inhibition at 1000 µM against Camphor 5-monooxygenase [4] came to 20%. On Camphor 5-monooxygenase [5], this compound had an IC50 of 10.1 µM. At Camphor 5-monooxygenase [4], `CCCc1cncn1C1CCCC1` showed an inhibition at 1000 µM of 60%. For the same compound, the IC50 on Camphor 5-monooxygenase [5] amounted to 6.5 µM.

Compound `c1ccc(Cn2cncc2C2CC2)cc1` gave an inhibition at 1000 µM against Camphor 5-monooxygenase [4] of 30%. 41 µM corresponded to half-maximal inhibition at Camphor 5-monooxygenase [5] (IC50).

With `CCC(CC)Cn1ccnc1`, at Camphor 5-monooxygenase [3], the IC50 amounted to 0.8 µM.

Regarding `c1cn(CC2CC2)cn1`, on Camphor 5-monooxygenase [3], half-maximal inhibition (IC50) was put at 4 µM.
